# Results: ChEMBL document CHEMBL5500387, “Design, synthesis of combretastatin A-4 piperazine derivatives as potential antitumor agents by inhibiting tubulin polymerization and inducing autophagy in HCT116 cells” (Eur J Med Chem, 2024)
# pIC50: −log10 of the molar value.
# Experiments:
# [1] = test system: A549; assay: Induction of apoptosis in human A549 cells assessed as late apoptotic cells at 0.2 uM measured after 24 hrs by Annexin V-APC/PI staining based flow cytometry analysis (reference value: 0.86%); format: functional
# [2] = test system: A549; assay: Induction of apoptosis in human A549 cells assessed as early apoptotic cells at 0.1 uM measured after 24 hrs by Annexin V-APC/PI staining based flow cytometry analysis (reference value: 1.73%); format: functional
# [3] = test system: HCT-116; assay: Induction of cell cycle arrest in human HCT-116 cells assessed as accumulation of cells at G2/M phase at 0.1 uM measured after 24 hrs by PI/RNase staining based flow cytometry analysis (reference value: 28.83%); format: functional
# [4] = test system: HCT-116; assay: Induction of cell cycle arrest in human HCT-116 cells assessed as accumulation of cells at G2/M phase at 0.3 uM measured after 24 hrs by PI/RNase staining based flow cytometry analysis (reference value: 28.83%); format: functional
# [5] = test system: A549; assay: Induction of apoptosis in human A549 cells assessed as late apoptotic cells at 0.3 uM measured after 24 hrs by Annexin V-APC/PI staining based flow cytometry analysis (reference value: 0.86%); format: functional
# [6] = test system: HCT-116; assay: Cytotoxicity against human HCT-116 cells assessed as inhibition of cell proliferation measured after 72 hrs by CCK-8 assay; format: functional, cell-based; settings: HCT-116, 72 h
# Method in brief: (§1)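 Cells seeded at 2×10^3 per well and grown overnight in 10% FBS medium: HCT116 in McCoy's 5A, A549 and AGS in F-12K, SK-MES-1 in DMEM. Compounds added at varied concentrations with 0.1% DMSO control, 72 h at 37 °C. 10% CCK-8 for 2 h, then A450 read. Survival = (As−Ab)/(Ac−Ab)×100%. IC50 from curve fitting.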
# [7] = test system: HCT-116; assay: Antitumor activity against human HCT-116 cells xenografted in female BALB/c nude mouse assessed as tumor growth inhibition at 20 mg/kg, ip administered every 2 days for 20 days by vernier caliper relative to control; format: functional; settings: HCT-116, 480 h, time 20 day, read-out: TGI
# Method in brief: (§2)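 HCT116 cells (5×10^7/0.2 mL/mouse) injected subcutaneously beside the right forelimb of 5-week-old female BALB/c nude mice. At 100 mm³ tumour volume, mice randomised by weight and tumour size into four groups of ten. Saline vehicle control ip. Dosing for 20 days, then euthanasia and tumour weighing. Caliper diameters used; volume = W²×L/2.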
# [8] = test system: HCT-116; assay: Antitumor activity against human HCT-116 cells xenografted in female BALB/c nude mouse assessed as tumor growth inhibition at 40 mg/kg, ip administered every 2 days for 20 days by vernier caliper relative to control; format: functional; settings: HCT-116, 480 h, time 20 day, read-out: TGI; method in brief: as §2
# [9] = test system: HCT-116; assay: Induction of cell cycle arrest in human HCT-116 cells assessed as accumulation of cells at G2/M phase at 0.2 uM measured after 24 hrs by PI/RNase staining based flow cytometry analysis (reference value: 28.83%); format: functional
# [10] = test system: SK-MES-1; assay: Cytotoxicity against human SK-MES-1 cells assessed as inhibition of cell proliferation measured after 72 hrs by CCK-8 assay; format: functional, cell-based; settings: SK-MES-1, 72 h; method in brief: as §1
# [11] = test system: A549; assay: Induction of cell cycle arrest in human A549 cells assessed as accumulation of cells at G0/G1 phase at 0.3 uM measured after 24 hrs by PI/RNase staining based analysis (reference value: 41.91%); format: functional
# [12] = test system: A549; assay: Induction of cell cycle arrest in human A549 cells assessed as accumulation of cells at G0/G1 phase at 0.2 uM measured after 24 hrs by PI/RNase staining based analysis (reference value: 41.91%); format: functional
# [13] = Toxicity in female BALB/c nude mouse xenografted with human HCT-116 cells assessed as adverse effects at 20 to 40 mg/kg, ip administered every 2 days for 20 days; format: organism-based; settings: in vivo, 480 h, dose 20-40 mg/kg, time 20 day
# Method in brief: (§3)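 Female BALB/c nude mice, 5 weeks old, bearing subcutaneous HCT116 xenografts (started at 100 mm³), randomised into groups of ten. Saline-injected ip controls. Body weight monitored throughout the 20-day intraperitoneal treatment.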
# [14] = test system: HCT-116; assay: Induction of autophagy in human HCT-116 cells assessed as downregulation of p62 protein level measured after 24 hrs by Western blot analysis; format: functional, cell-based; settings: dose 0.1-0.3 µM
# Method in brief: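 HCT116 cells exposed for 24 h to 0.1, 0.2 or 0.3 μM. Lysed on ice and protein measured by BCA. […] Milk-blocked, probed with anti-LC3A/B or anti-phospho-SQSTM1/p62 (1:1000) plus β-actin, then HRP anti-rabbit and chemiluminescence. Bands normalised to control set to 1. Three independent experiments.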
# [15] = Toxicity in female BALB/c nude mouse xenografted with human HCT-116 cells assessed as reduction in body weight at 20 to 40 mg/kg, ip administered every 2 days for 20 days; format: organism-based; settings: in vivo, 480 h, dose 20-40 mg/kg, time 20 day; method in brief: as §3
# [16] = test system: HCT-116; assay: Induction of cell cycle arrest in human HCT-116 cells assessed as accumulation of cells at G0/G1 phase at 0.2 uM measured after 24 hrs by PI/RNase staining based flow cytometry analysis (reference value: 32.88%); format: functional
# [17] = test system: AGS; assay: Cytotoxicity against human AGS cells assessed as inhibition of cell proliferation measured after 72 hrs by CCK-8 assay; format: functional, cell-based; method in brief: as §1
# [18] = test system: HCT-116; assay: Induction of cell cycle arrest in human HCT-116 cells assessed as accumulation of cells at S phase at 0.1 uM measured after 24 hrs by PI/RNase staining based flow cytometry analysis (reference value: 38.29%); format: functional
# [19] = test system: HCT-116; assay: Induction of cell cycle arrest in human HCT-116 cells assessed as accumulation of cells at G0/G1 phase at 0.3 uM measured after 24 hrs by PI/RNase staining based flow cytometry analysis (reference value: 32.88%); format: functional
# [20] = biological target: Tubulin (Homo sapiens) (UniProt P68371+Q9H4B7+P0DPH7+P68366+Q13509+Q71U36+P04350+Q3ZCM7+P07437+P68363+Q9BQE3+Q6PEY2+Q13885+Q9BVA1+Q9BUF5); assay: Inhibition of tubulin polymerization in human HCT-116 cells measured after 48 hrs by immunofluorescent staining based analysis; format: cell-based; settings: dose 0.1-0.3 µM
# Method in brief: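 HCT116 cells (1×10^5/well suspension) settled on glass slides overnight at 37 °C, 5% CO2. Treated 48 h with 0.1, 0.2 or 0.3 μM, or 0.1% DMSO. Fixed in 4% paraformaldehyde, permeabilised with 0.5% Triton X-100, blocked. Anti-α-tubulin (1:4000) at 4 °C overnight, then Alexa488 anti-mouse IgG 1 h. DAPI mount, confocal imaging.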
# [21] = test system: HCT-116; assay: Induction of cell cycle arrest in human HCT-116 cells assessed as accumulation of cells at S phase at 0.2 uM measured after 24 hrs by PI/RNase staining based flow cytometry analysis (reference value: 38.29%); format: functional
# [22] = test system: A549; assay: Induction of apoptosis in human A549 cells assessed as early apoptotic cells at 0.2 uM measured after 24 hrs by Annexin V-APC/PI staining based flow cytometry analysis (reference value: 1.73%); format: functional
# [23] = test system: A549; assay: Induction of cell cycle arrest in human A549 cells assessed as accumulation of cells at S phase at 0.1 uM measured after 24 hrs by PI/RNase staining based analysis (reference value: 24.95%); format: functional
smiles,measurement,setting,value
COc1ccc(/C=C(/C(=O)N2CCN(c3ccc(C)cc3)CC2)c2cc(OC)c(OC)c(OC)c2)cc1O,Activity,[1],4.72%
same,Activity,[2],10.34%
same,Activity,[3],33.79%
same,Activity,[4],88.26%
same,Activity,[5],8.87%
same,pIC50,[6],6.64
same,inhibition in vivo at 20 mg/kg,[7],1.48%
same,inhibition in vivo at 40 mg/kg,[8],12.7%
same,Activity,[9],44.67%
same,pIC50,[10],6.37
same,Activity,[11],87.18%
same,Activity,[12],77.73%
same,Activity,[13],Non-Toxic
same,Activity,[14],Dose-Dependent Effect
same,Activity,[15],Non-Toxic
same,Activity,[16],34.17%
same,pIC50,[17],6.24
same,Activity,[18],31.95%
same,Activity,[19],5.43%
same,inhibition,[20],Dose-Dependent Effect
same,Activity,[21],21.17%
same,Activity,[22],17.43%
same,Activity,[23],24.95%
